Compounds with a hit are over-represented: about 1.5% of the library has one in this group of screens.
procasp3 activ – procaspase-3 (human) activation; P42574; recombinant procaspase-3 D3A, Ac-DEVD-pNA absorbance 405 nm; activation, % at 8.5 µM; 330,000 compounds, 0.11% hits; AID 463141;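 active means activation above the mean of all tested compounds plus 3 SD, cut at about 21% in these data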;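 further: 0% = DMSO alone and 100% = DMSO wells spiked with extra 5 µM PC-3 D3A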
Target sequence (P42574 whole entry D9A/D28A/D175A): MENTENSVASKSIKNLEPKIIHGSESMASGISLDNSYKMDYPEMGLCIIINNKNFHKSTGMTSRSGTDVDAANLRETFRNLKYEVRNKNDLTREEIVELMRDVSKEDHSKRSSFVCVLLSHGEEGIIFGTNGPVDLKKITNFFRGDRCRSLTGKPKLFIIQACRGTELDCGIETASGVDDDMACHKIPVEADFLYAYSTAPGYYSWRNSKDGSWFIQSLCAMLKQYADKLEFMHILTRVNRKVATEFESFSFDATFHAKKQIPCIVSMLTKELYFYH
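Assay system: Procaspase-3 D3A mutant, all three cleavage aspartates alanine. Buffer or medium: Zinc-free HEPES saline buffer with Triton X-100. Times: 1 h compound preincubation, 2 h substrate hydrolysis at 25 °C. Measured by: 405 nm absorbance of p-nitroaniline, reads at 0 and 120 min. Read-out basis: percent activation relative to control range. Replicates: singlicate.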
bovine MsrA act – bovine methionine sulfoxide reductase A activation. purified bovine MsrA, absorbance read-out. activation, % at 10.6 µM. 360,000 compounds, 0.3% hits; in the data active means activation above about 7.5%;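 further: 0% = vehicle and 100% = reference activator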
Tb MetRS inh – Trypanosoma brucei MetRS inhibition | inhibition, % at 11.9 µM | purified T. brucei MetRS, ATP depletion, Kinase-Glo luminescence | 360,000 compounds, 0.4% hits;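 active means inhibition above a per-plate cutoff of the control wells' mean inhibition plus 3 SD, cut at about 5.5% in these data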;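 further: 0% = DMSO wells median and 100% = median of wells with control inhibitor compound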
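Test system – parasite MetRS enzyme · Reagent – substrates ATP, L-methionine and bulk Escherichia coli tRNA · Doses – 11.9 µM compound single dose, 0.9% DMSO · Times – 15 min enzyme-compound preincubation, 2 h reaction, 10 min detection, 25 °C · Signal – Kinase-Glo luminescence, ATP depletion format · Controls – DMSO-only wells as low control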
MsrA inhibitor – inhibitors of bovine MsrA | purified bovine MsrA, absorbance read-out | 360,000 compounds, 0.75% hits | inhibition, % at 15.5 µM; in the data active means inhibition above about 4.5%;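 further: 0% = vehicle wells with enzyme and 100% = reference inhibitor wells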
procasp7 counter – activates human procaspase-7, counter-screen for procaspase-3 activators | AID 463210 | 330,000 compounds, 0.093% hits | recombinant procaspase-7, Ac-DEVD-pNA absorbance 405 nm; D23A/D198A/D206A triple mutant, cannot self-cleave; scale: DMSO 0, 5 µM enzyme 100 | P55210 | activation, % at 8.5 µM;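 active means percent activation above the screen-wide mean plus 3 SD, cut at about 25% in these data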
Target sequence (P55210 whole entry D23A/D198A/D206A): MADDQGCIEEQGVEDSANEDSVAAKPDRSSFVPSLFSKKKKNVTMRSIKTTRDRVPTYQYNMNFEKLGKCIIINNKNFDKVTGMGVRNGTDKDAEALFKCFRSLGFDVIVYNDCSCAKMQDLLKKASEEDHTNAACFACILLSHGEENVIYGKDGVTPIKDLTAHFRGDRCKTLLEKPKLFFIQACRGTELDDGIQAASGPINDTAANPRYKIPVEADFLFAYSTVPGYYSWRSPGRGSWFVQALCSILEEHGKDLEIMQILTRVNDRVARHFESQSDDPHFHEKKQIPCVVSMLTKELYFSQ
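Assay system: Uncleavable procaspase-7 mutant enzyme | Input: 2 µM procaspase-7 mutant as dispensed | Timing: 1 h compound preincubation, 2 h substrate cleavage, 25 °C | Repeats: One well per compound | Control set: DMSO wells as 0%, DMSO with 5 µM added PC-7 as 100% | Technique: Epi-absorbance of released pNA at 405 nm, two timepoints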
procasp7 triplic – counter-screen for procaspase-3 activators: activators of human procaspase-7; shares compounds with procasp3 activ; recombinant procaspase-7, Ac-DEVD-pNA absorbance; asp23/198/206-to-Ala mutant, cannot self-cleave; activation, % at 8.5 µM; 210 tested, under 10 active; AID 488941;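 active means mean activation above a set limit taken from an earlier procaspase-7 screen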;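 further: 0% = DMSO wells and 100% = DMSO plus 5 µM procaspase-7 enzyme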
proCasp3 confirm – confirmation of human procaspase-3 activators; shares compounds with procasp3 activ; AID 488954; 210 compounds, 10% hits; recombinant PC-3 D3A, Ac-DEVD-pNA absorbance 405 nm; 100% is higher-enzyme control; activation, % at 8.5 µM;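 active means mean activation above a set limit carried over from the earlier primary screen, cut at about 22% in these data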
Active calls of the source: *.

What do the screens show for `CCN(c1ccc(OC)cc1)S(=O)(=O)c1nnc(NC(=O)c2ccco2)s1`?
procasp3 activ: -6.6; bovine MsrA act: 0.7; Tb MetRS inh: 0.3; MsrA inhibitor: 4.6*; procasp7 counter: 2.4

How did COc1ccccc1CN1[C@@H](CC(C)=O)c2cc(C(F)(F)F)ccc2S1(=O)=O do in these assays?
procasp3 activ: 3.4; bovine MsrA act: -2.1; Tb MetRS inh: -0.3; MsrA inhibitor: -0.3; procasp7 counter: 11.9

What do the screens show for `Cc1ccccc1C(=O)N(C)[C@H]1C[C@H]2c3[nH]c4c(-c5ccc6c(c5)OCO6)cccc4c3CCN2C(=O)[C@H]1[C@H](C)O`?
MsrA inhibitor: -1.0

Results for CCCCOc1ccc(C(=O)N/C(=C/C=C/c2ccccc2)C(=O)NC)cc1 ?
procasp3 activ: -9.2; bovine MsrA act: -12.5; Tb MetRS inh: -1.9; MsrA inhibitor: 3.1; procasp7 counter: -4.6

How did O=C(NCc1cccs1)C1CCC(=O)N(Cc2cccc(C(F)(F)F)c2)C1 (centres undefined) do in these assays?
procasp3 activ: 41.8*; bovine MsrA act: -12.0; Tb MetRS inh: -0.9; MsrA inhibitor: 1.6; procasp7 counter: -6.0; procasp7 triplic: 2.1; proCasp3 confirm: 2.1

What do the screens show for `Cc1cccc(C2=NN(c3ccccc3)[C@H](CO)[C@H]2c2ccc(F)cc2)c1`?
procasp3 activ: 25.2*; bovine MsrA act: -3.7; Tb MetRS inh: -1.3; MsrA inhibitor: -0.1; procasp7 counter: 12.3; procasp7 triplic: -20.8; proCasp3 confirm: -14.2

How did Brc1ccc2nc(-c3ccc(CN4CCC(c5nc6ccccc6[nH]5)CC4)cc3)c(-c3ccccc3)nc2c1 do in these assays?
MsrA inhibitor: 1.9

What do the screens show for `COc1cc(/C=N/N2C(C)CCCC2C)cc(Br)c1O` (centres undefined)?
procasp3 activ: -2.7; bovine MsrA act: -3.9; Tb MetRS inh: 0.9; MsrA inhibitor: 2.7; procasp7 counter: -11.0

How did O=C(/C=C/c1c(Cl)cccc1Cl)NCCc1ccccc1 do in these assays?
procasp3 activ: 3.3; bovine MsrA act: 8.0*; Tb MetRS inh: 0.2; MsrA inhibitor: 0.7; procasp7 counter: -3.8

What do the screens show for `N#Cc1ccc2c(=O)n(-c3ccccc3)sc2c1`?
bovine MsrA act: 5.0; Tb MetRS inh: -0.3; MsrA inhibitor: -0.7

How did CCN(CC)c1ccc(/C=N/NC(=O)OC)c(O)c1 do in these assays?
procasp3 activ: 1.9; bovine MsrA act: -3.1; Tb MetRS inh: -1.1; MsrA inhibitor: 7.2*; procasp7 counter: -4.2

Results for O=[N+]([O-])c1ccc(/C=N/n2cnc3ccccc32)s1 ?
procasp3 activ: 3.0; bovine MsrA act: 17.6*; Tb MetRS inh: 0.5; MsrA inhibitor: 1.8; procasp7 counter: -1.3

What do the screens show for `Cc1[nH]c2ccccc2c1CC(=O)Nc1ccc(Nc2cccnc2)c(-c2cc(C(F)(F)F)cc(C(F)(F)F)c2)c1`?
MsrA inhibitor: 1.7

Results for O=C(N[C@H](Cc1ccccc1)C(=O)N1CCN(c2ccc(Cl)cn2)CC1)[C@H]1O[C@@H](n2ccc(=O)[nH]c2=O)[C@H](O)[C@@H]1O ?
MsrA inhibitor: -0.9

How did CCN(CC)c1nc(C#N)cc(-c2ccc(OC)cc2)n1 do in these assays?
procasp3 activ: 13.4; bovine MsrA act: 6.4; Tb MetRS inh: -0.7; MsrA inhibitor: 8.0*; procasp7 counter: 14.4

How did CN(C)/C=C1\Oc2ccc3ccccc3c2C1=O do in these assays?
procasp3 activ: -2.0; bovine MsrA act: -4.7; Tb MetRS inh: -0.6; MsrA inhibitor: -0.7; procasp7 counter: 5.3

What do the screens show for `O=C(Nc1ccc(C(=O)O)cc1)/C(=C\C=C\c1ccccc1)NC(=O)c1ccccc1Cl`?
procasp3 activ: 11.5; bovine MsrA act: -6.9; Tb MetRS inh: 0.2; MsrA inhibitor: 5.8*; procasp7 counter: -8.2

What do the screens show for `CCCN1C(=O)c2[nH]nc(-c3ccccc3)c2C1c1ccc(Br)cc1` (centres undefined)?
MsrA inhibitor: 0.1

How did OC[C@@H]1[C@@H](c2ccc(Cl)cc2)C(c2ccc(F)cc2)=NN1c1ccccc1 do in these assays?
procasp3 activ: 24.2*; bovine MsrA act: -2.4; Tb MetRS inh: -0.4; MsrA inhibitor: 2.4; procasp7 counter: 17.2; procasp7 triplic: -20.4; proCasp3 confirm: -15.8

How did O=C(c1ccccc1NS(=O)(=O)c1ccc([N+](=O)[O-])cc1[N+](=O)[O-])N1O[C@@H]2C=C[C@H]1C2 do in these assays?
procasp3 activ: -6.1; bovine MsrA act: -3.7; Tb MetRS inh: -0.9; MsrA inhibitor: 7.2*; procasp7 counter: -4.2

How did CC(=O)NNC(=O)CN1C(=O)/C(=C/c2ccccc2)SC1=S do in these assays?
procasp3 activ: 0.8; bovine MsrA act: -1.4; Tb MetRS inh: -0.1; MsrA inhibitor: 2.1; procasp7 counter: -8.3

Results for CCCc1ccc(OCc2ccc(C(=O)N3CCSCC3)o2)cc1 ?
procasp3 activ: 21.9*; bovine MsrA act: -9.1; Tb MetRS inh: -0.7; MsrA inhibitor: -0.4; procasp7 counter: -1.2; procasp7 triplic: 4.7; proCasp3 confirm: 4.0

What do the screens show for `COC(=O)[C@]12C[C@H](CC(=O)NCc3cccc4ccccc34)C(=O)N(Cc3ccccc3)C1=C[C@H](C1CCCC1)O[C@@H]2C`?
MsrA inhibitor: 0.0

Results for Cc1cc(C)cc(N2CN=c3s/c(=C\c4ccco4)c(=O)n3C2)c1 ?
procasp3 activ: -2.7; bovine MsrA act: -8.0; Tb MetRS inh: 0.0; MsrA inhibitor: 2.9; procasp7 counter: -2.1

Results for COc1cccc(C(=O)N[C@H](C(=O)N2CCC[C@H]2C(=O)NCCc2ccccc2Cl)C2CCCCC2)c1 ?
MsrA inhibitor: 1.0

Results for O=c1c2ccc(Cl)cc2nc2n1CC/C2=C\c1cccc(O)c1 ?
procasp3 activ: 2.3; bovine MsrA act: -0.8; Tb MetRS inh: -0.2; MsrA inhibitor: 0.9; procasp7 counter: -9.1

What do the screens show for `CC1=C(SCc2ccccc2)C(=O)c2ccccc2C1=O`?
bovine MsrA act: 1.2; Tb MetRS inh: 0.3; MsrA inhibitor: 20.6*

Results for Cc1nn(CCC#N)c(NC(=O)c2ccc(Cl)cc2Cl)c1P(=O)(Nc1ccc([N+](=O)[O-])cc1)N1CCOCC1 (centres undefined) ?
procasp3 activ: -1.9; bovine MsrA act: -9.4; Tb MetRS inh: -0.8; MsrA inhibitor: 4.7*; procasp7 counter: -8.6

How did CC1=C(C#N)C(=O)NC(=O)/C1=C\c1ccc(-c2cc(C)c(C)cc2[N+](=O)[O-])o1 do in these assays?
bovine MsrA act: -6.0; Tb MetRS inh: 0.4; MsrA inhibitor: 9.0*

What do the screens show for `Cc1ccc(CC(=O)N2CCN(S(=O)(=O)c3ccccc3)CC2)cc1C`?
procasp3 activ: 2.4; bovine MsrA act: -9.5; Tb MetRS inh: -0.3; MsrA inhibitor: 4.6*; procasp7 counter: 1.8
